Laboratory results reported in ChEMBL document CHEMBL2176934 (J Med Chem, 2012).
Activity calls are given as the source filed them. The rule behind the calls is not given here.

How the values were obtained:
[1] = biological target: Voltage-gated inwardly rectifying potassium channel KCNH2 (Homo sapiens, UniProt Q12809); test: Inhibition of human ERG
[2] = Inhibition of Cytochrome P450; format: ADME
[3] = Inhibition of LPA-induced proliferation of HLF incubated for 1 hr prior to LPA-challenge measured after 48 hrs by BrdU incorporation assay; details: Homo sapiens
[4] = Inhibition of LPA-induced proliferation of HLF at 1 uM incubated for 1 hr prior to LPA-challenge measured after 48 hrs by BrdU incorporation assay; format: functional; details: Homo sapiens
Summary of the method: (§1)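 NHLFs (passages 5–9) seeded on collagen I at 5 × 10³ cells/well overnight in complete medium, then starved 24 h in basal medium with 0.1% FBS and 0.1% fatty acid-free BSA. Stimulated with LPA (18:1) 15 μM in the presence of antagonist; proliferation read as BrdU incorporation with a commercial kit.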

[5] = biological target: T1, Lysophosphatidic acid receptor 1 (Homo sapiens, UniProt Q92633); test: Antagonist activity at human recombinant LPA1 expressed in chem-1 cells assessed as inhibition of LPA-induced intracellular calcium mobilization at 30 uM incubated for 30 mins prior to LPA-challenge measured over 100 secs by FLIPR assay; format: functional, cell-based
T1 sequence (Q92633 whole entry): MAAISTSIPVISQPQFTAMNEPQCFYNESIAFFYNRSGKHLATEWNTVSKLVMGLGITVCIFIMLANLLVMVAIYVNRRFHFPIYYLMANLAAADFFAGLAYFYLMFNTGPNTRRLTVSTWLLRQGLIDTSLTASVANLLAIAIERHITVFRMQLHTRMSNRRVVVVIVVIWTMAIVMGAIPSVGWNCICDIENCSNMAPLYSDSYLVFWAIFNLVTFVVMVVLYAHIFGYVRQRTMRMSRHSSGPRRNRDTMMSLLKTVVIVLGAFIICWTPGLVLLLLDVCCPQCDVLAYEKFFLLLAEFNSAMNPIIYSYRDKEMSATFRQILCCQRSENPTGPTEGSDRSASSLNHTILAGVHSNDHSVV
Summary of the method: (§2)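 Calcium-optimized Chem-1 cells stably expressing human LPA1 or LPA3 (parental line with ionomycin as counterscreen), seeded 10,000/well the day before. Calcium-4 dye in HBSS/20 mM HEPES/2.5 mM probenecid loaded 30 min at 37 °C; compound added, 30 min at room temperature in the dark; LPA (18:1) 1 μM final. Peak fluorescence read over 100 s; IC50 from 10-concentration 4-parameter logistic fit, mean of at least three runs.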

[6] = biological target: T2, Lysophosphatidic acid receptor 3 (Homo sapiens, UniProt Q9UBY5); test: Antagonist activity at human recombinant LPA3 expressed in chem-1 cells assessed as inhibition of LPA-induced intracellular calcium mobilization incubated for 30 mins prior to LPA-challenge measured over 100 secs by FLIPR assay; format: functional, cell-based; summary of the method: as §2
T2 sequence (Q9UBY5 whole entry): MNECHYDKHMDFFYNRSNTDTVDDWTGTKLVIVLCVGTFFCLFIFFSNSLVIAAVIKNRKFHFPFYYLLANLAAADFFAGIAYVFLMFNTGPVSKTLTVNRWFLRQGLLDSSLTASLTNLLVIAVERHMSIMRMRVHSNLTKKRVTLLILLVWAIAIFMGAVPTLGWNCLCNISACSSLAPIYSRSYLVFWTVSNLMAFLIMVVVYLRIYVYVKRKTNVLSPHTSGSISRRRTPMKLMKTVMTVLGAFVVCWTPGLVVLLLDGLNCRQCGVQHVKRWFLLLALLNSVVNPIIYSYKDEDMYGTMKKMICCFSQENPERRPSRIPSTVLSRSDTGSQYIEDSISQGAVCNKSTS

[7] = biological target: T3, Lysophosphatidic acid receptor 3 (Homo sapiens) (UniProt Q9UBY5); test: Antagonist activity at human recombinant LPA3 expressed in chem-1 cells assessed as inhibition of LPA-induced intracellular calcium mobilization at 30 uM incubated for 30 mins prior to LPA-challenge measured over 100 secs by FLIPR assay; format: functional, cell-based; summary of the method: as §2
T3 sequence (whole entry): T2 sequence (Q9UBY5 whole entry)

Plasma = test: Ratio of plasma concentration of AM095 to plasma concentration of compound in C57BL6/J mouse at 100 mg/kg, po dosed 2 hrs prior to LPA-challenge by LC/MS spectrometry; format: ADME, organism-based; design: dose 100 mg/kg, route oral; details: in vivo
Summary of the method: (§3)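 Male C57BL6/J mice, 7–9 weeks old, given compound orally 2 h before intravenous LPA 100 μg/mouse (in 0.1% fatty acid-free BSA). Killed 3 min after LPA; EDTA plasma histamine measured by ELISA and plasma drug levels by LC/MS. n = 5–8 mice, mean ± SEM; one-way ANOVA with Dunnett's test versus LPA vehicle control.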

Mus musculus = test: Antifibrosis activity in C57BL6/J mouse assessed as inhibition of LPA-stimulated histamine release at 100 mg/kg, po dosed 2 hrs prior to LPA-challenge by ELISA; format: functional, organism-based; design: dose 100 mg/kg; summary of the method: as §3
[8] = biological target: T1, Lysophosphatidic acid receptor 1; test: Antagonist activity at LPA1 in human lung fibroblasts assessed as inhibition of LPA-induced contraction after 18 hrs by 3D collagen gel contraction assay; format: functional
Summary of the method: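 NHLFs (healthy nonsmoking donors, passages 5–9) at 2.5 × 10⁵ cells/well, mixed 1:4 with collagen lattice; gels polymerized 2 h at 37 °C, then basal medium with 0.1% FBS, 0.1% fatty acid-free BSA and vehicle or antagonist added. Gels detached, LPA (18:1) 15 μM added; after 18 h, contraction quantified by gel disc weight.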

[9] = Inhibition of LPA-induced proliferation of HLF at 10 uM incubated for 1 hr prior to LPA-challenge measured after 48 hrs by BrdU incorporation assay; format: functional; details: Homo sapiens; summary of the method: as §1

Voltage-gated inwardly rectifying potassium channel KCNH2, sequence (Q12809 whole entry): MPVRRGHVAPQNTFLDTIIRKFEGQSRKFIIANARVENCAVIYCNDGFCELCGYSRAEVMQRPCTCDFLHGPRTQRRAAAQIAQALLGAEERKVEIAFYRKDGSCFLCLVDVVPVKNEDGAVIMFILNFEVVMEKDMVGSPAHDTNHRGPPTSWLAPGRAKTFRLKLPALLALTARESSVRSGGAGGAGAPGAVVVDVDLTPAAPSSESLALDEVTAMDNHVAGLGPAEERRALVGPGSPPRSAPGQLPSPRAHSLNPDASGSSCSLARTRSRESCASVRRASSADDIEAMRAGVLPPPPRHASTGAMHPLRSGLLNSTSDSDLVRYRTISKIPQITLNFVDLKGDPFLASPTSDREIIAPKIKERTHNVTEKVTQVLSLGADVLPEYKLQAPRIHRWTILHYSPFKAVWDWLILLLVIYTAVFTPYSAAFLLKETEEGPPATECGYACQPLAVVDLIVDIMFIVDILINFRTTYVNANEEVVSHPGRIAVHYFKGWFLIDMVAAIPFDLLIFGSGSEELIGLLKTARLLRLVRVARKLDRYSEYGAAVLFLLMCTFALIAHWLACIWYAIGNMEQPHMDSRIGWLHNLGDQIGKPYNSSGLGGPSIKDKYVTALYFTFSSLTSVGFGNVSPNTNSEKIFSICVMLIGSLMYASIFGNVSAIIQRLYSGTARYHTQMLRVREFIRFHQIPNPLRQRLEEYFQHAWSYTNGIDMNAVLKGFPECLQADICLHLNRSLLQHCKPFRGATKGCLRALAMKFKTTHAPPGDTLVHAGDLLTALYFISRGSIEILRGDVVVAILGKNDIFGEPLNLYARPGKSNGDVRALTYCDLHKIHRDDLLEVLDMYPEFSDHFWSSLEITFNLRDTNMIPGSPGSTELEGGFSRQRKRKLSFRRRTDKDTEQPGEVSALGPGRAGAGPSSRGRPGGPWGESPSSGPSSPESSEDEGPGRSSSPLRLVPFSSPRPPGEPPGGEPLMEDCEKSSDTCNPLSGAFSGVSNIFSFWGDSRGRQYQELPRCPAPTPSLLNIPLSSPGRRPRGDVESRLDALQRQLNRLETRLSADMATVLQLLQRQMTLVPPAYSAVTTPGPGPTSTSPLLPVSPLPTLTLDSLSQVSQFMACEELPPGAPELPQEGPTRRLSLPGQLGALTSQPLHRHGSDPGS

inhibition (INH) [2]	inhibition [5]	IC50 [6]	inhibition [8]	Compound	inhibition (INH) [1]	IC50 [3]	inhibition (Mus musculus)	other results
Not Active	> 97%	–	–	C[C@@H](OC(=O)Nc1c(-c2ccccc2F)cnn1C)c1ccccc1Cl	Not Active	810 nM	–	inhibition at 1 µM [4]: > 50%
Not Active	> 97%	> 30000 nM	–	CC(OC(=O)Nc1c(-c2ccc(F)cc2)cnn1C)c1ccccc1Cl (racemic)	Not Active	–	–	–
Not Active	–	–	Dose-dependent effect	Cc1nnn(-c2ccc(-c3ccc(C4(C(=O)O)CC4)cc3)cc2)c1NC(=O)O[C@H](C)c1ccccc1	Not Active	4 nM	Active	inhibition [7]: 20%; Ratio (Plasma): > 65
–	–	–	–	Cc1noc(-c2ccc(-c3ccc(CC(=O)O)cc3)cc2)c1NC(=O)O[C@H](C)c1ccccc1	–	–	Active	–
–	–	–	inactive	Cc1csc2c(N[C@@H](C)CN3CCN(S(=O)(=O)c4ccc(Cl)c(Cl)c4)CC3)ncnc12	–	–	–	inhibition at 10 µM [9]: < 50%
Not Active	> 97%	> 30000 nM	–	CC(OC(=O)Nc1c(-c2ccccc2)cnn1C)c1ccccc1Cl (racemic)	Not Active	–	–	–
